Measurements published in ChEMBL document CHEMBL1126888, “Peptide alpha-keto ester, alpha-keto amide, and alpha-keto acid inhibitors of calpains and other cysteine proteases” (J Med Chem, 1993).

Key:
[1] = molecular target: Cathepsin B (Bos taurus, UniProt P07688); assay: Inhibition of alpha-keto esters towards cathepsin B at pH 5.2
How it was run: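 Bovine cathepsin B in 20 mM sodium acetate pH 5.2, 0.5 mM dithiothreitol, 2% DMSO. Substrate Bz-Phe-Val-Arg-p-nitroanilide; p-nitroaniline release followed at 405 nm. Ki reported.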

[2] = molecular target: Calpain 1 (Homo sapiens, UniProt P07384); assay: Inhibitory activity of alpha-keto esters towards calpain 1 at pH 8.0.; type: protein-complex assay
Chain of Calpain 1 (P04632 whole entry): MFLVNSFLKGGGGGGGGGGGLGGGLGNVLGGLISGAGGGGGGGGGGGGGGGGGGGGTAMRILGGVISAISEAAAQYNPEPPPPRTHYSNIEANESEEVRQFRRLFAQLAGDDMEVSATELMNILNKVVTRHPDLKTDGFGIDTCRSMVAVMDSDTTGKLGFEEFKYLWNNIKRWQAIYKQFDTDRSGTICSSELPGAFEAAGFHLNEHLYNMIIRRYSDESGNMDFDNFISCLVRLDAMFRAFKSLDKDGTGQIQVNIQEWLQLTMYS
Chain of Calpain 1 (P07384 whole entry): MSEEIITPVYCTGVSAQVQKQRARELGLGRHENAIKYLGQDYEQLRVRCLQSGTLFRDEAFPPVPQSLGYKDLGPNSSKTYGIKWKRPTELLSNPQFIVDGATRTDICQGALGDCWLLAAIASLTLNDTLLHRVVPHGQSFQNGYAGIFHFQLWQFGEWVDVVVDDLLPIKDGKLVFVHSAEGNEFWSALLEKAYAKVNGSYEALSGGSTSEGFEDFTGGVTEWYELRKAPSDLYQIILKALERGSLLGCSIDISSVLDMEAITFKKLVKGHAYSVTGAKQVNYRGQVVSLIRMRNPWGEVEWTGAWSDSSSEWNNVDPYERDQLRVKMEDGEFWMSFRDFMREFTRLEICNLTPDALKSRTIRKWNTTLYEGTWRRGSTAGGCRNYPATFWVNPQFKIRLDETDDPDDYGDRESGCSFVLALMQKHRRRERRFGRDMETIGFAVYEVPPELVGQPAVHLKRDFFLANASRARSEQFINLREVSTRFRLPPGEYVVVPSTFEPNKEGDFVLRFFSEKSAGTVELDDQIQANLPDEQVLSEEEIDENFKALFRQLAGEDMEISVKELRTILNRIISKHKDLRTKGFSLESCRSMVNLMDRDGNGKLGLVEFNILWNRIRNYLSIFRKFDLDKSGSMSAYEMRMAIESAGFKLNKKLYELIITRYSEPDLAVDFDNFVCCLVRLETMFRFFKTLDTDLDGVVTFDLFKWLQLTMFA
How it was run: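 Calpain I purified from human erythrocytes; calpain II from rabbit muscle. Buffer: 25 mM Tris pH 8.0, 1 mM β-mercaptoethanol, 10 mM CaCl2, up to 5% DMSO. Substrate: Suc-Leu-Tyr-AMC at 1–3 mM, 70 nM final enzyme, started with enzyme. AMC fluorescence read at ex 380 / em 460 nm. Initial rates taken at 30–60 s at room temperature, with five or more inhibitor levels and two substrate levels. Ki from Dixon plots, triplicates.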

[3] = organism: Rattus norvegicus; assay: Inhibitory potency against rat platelet membrane permeability at pH 7.35; type: functional
How it was run: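 Rat platelets from cardiac-puncture blood (citrate-EDTA), gel-filtered in HEPES-Tyrode's pH 7.35, at 10^7/mL. Preincubated 5 min at room temperature with inhibitor from DMSO stocks (2% DMSO), then given 1 μM A23187 plus 2 mM Ca for 5 min. Pellets run on SDS-PAGE and western blotted for spectrin. Densitometry of the 150/155-kDa breakdown doublet gives IC50.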

[4] = molecular target: T1, Papain (Carica papaya, UniProt P00784); assay: Inhibitory activity of alpha-ketoesters towards papain at pH 6.0
T1 sequence (P00784 whole entry): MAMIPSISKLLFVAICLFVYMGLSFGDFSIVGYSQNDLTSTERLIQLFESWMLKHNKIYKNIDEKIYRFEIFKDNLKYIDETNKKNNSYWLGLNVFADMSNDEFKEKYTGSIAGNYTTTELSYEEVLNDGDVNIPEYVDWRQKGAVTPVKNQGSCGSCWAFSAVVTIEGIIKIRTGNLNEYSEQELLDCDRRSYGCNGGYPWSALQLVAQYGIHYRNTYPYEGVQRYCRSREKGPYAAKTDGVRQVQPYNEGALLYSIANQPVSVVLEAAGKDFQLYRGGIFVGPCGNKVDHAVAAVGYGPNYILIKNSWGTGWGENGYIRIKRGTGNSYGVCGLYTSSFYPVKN
How it was run: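 Papain in 100 mM K3PO4, 1 mM EDTA, 2.5 mM cysteine, pH 6.0, 2% DMSO. Substrate Bz-Arg-p-nitroanilide; p-nitroaniline release read at 405 nm. Ki reported.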

Ki [1] | Ki [2] | IC50 [3] | Ki [4] | SMILES
7.5 µM | – | – | – | CCOC(=O)C(=O)C(CC)NC(=O)C(CC(C)C)NC(=O)CCCCc1ccccc1 (stereo unspecified)
1.2 µM | 0.32 µM | – | – | CCC(NC(=O)C(CC(C)C)NC(=O)OCc1ccccc1)C(=O)C(=O)NCCCCc1ccccc1 (stereo unspecified)
4 µM | 4 µM | 28 µM | – | CCC(NC(=O)C(CC(C)C)NC(=O)OCc1ccccc1)C(=O)C(=O)NCC(C)C (stereo unspecified)
19 µM | – | – | – | CCOC(=O)C(=O)C(CC)NC(=O)C(CC(C)C)NS(=O)(=O)c1ccc2ccccc2c1 (stereo unspecified)
5 µM | – | – | – | CCCCCCCCCCNC(=O)C(=O)C(CC)NC(=O)C(CC(C)C)NC(=O)OCc1ccccc1 (stereo unspecified)
– | 0.32 µM | 27 µM | – | CCC(NC(=O)C(CC(C)C)NC(=O)OCc1ccccc1)C(=O)C(=O)NCC(C)c1ccccc1 (stereo unspecified)
0.4 µM | – | > 300 µM | – | CCOC(=O)C(=O)C(CC)NC(=O)C(CC(C)C)NC(=O)OCC(C)C (stereo unspecified)
20 µM | 7 µM | 150 µM | 190 µM | CCCCC(NC(=O)C(CC(C)C)NC(=O)OCc1ccccc1)C(=O)C(=O)OCC (stereo unspecified)
14 µM | 0.096 µM | – | – | CCCCCCCNC(=O)C(=O)C(CC)NC(=O)C(CC(C)C)NC(=O)OCc1ccccc1 (stereo unspecified)
0.5 µM | 2 µM | – | – | CCC(C)NC(=O)C(=O)C(CC)NC(=O)C(CC(C)C)NC(=O)OCc1ccccc1 (stereo unspecified)
3 µM | 15 µM | 31 µM | – | CCCNC(=O)C(=O)C(Cc1ccccc1)NC(=O)C(CC(C)C)NC(=O)OCc1ccccc1 (stereo unspecified)
> 100 µM | – | – | – | COC(=O)C(=O)C(Cc1ccccc1)NC(=O)C(CC(C)C)NC(=O)OCc1ccccc1 (stereo unspecified)
32 µM | 1 µM | – | – | CC(C)CC(NC(=O)OCc1ccccc1)C(=O)NC(Cc1ccccc1)C(=O)C(N)=O (stereo unspecified)
8 µM | – | 70 µM | – | CCCNC(=O)C(=O)C(CC)NC(=O)C(CC(C)C)NC(=O)OCc1ccccc1 (stereo unspecified)
3.3 µM | 0.21 µM | 40 µM | – | CCCC(NC(=O)C(CC(C)C)NC(=O)OCc1ccccc1)C(=O)C(=O)NCC (stereo unspecified)
4.5 µM | 0.0085 µM | 100 µM | 7 µM | CC(C)CC(NC(=O)OCc1ccccc1)C(=O)NC(Cc1ccccc1)C(=O)C(=O)O (stereo unspecified)
– | 76 µM | – | – | CCN(CC)C(=O)C(=O)C(Cc1ccccc1)NC(=O)C(CC(C)C)NC(=O)OCc1ccccc1 (stereo unspecified)
50 µM | < 4 µM | – | 150 µM | CCOC(=O)C(=O)C(Cc1ccc(Cl)cc1)NC(=O)C(CC(C)C)NC(=O)OCc1ccccc1 (stereo unspecified)
55 µM | 1 µM | – | 140 µM | CCOC(=O)C(=O)C(CCSC)NC(=O)C(CC(C)C)NC(=O)OCc1ccccc1 (stereo unspecified)
15 µM | 5 µM | – | 15 µM | CCCCOC(=O)C(=O)C(Cc1ccccc1)NC(=O)C(CC(C)C)NC(=O)OCc1ccccc1 (stereo unspecified)
17 µM | – | 280 µM | – | CCC(NC(=O)C(CC(C)C)NC(=O)OCc1ccccc1)C(=O)C(=O)OC (stereo unspecified)
– | 0.1 µM | > 100 µM | – | CCOC(=O)C(=O)C(CC)NC(=O)C(CC(C)C)NC(=O)C(c1ccccc1)c1ccccc1 (stereo unspecified)
23 µM | 40 µM | 20 µM | – | CCOC(=O)C(=O)C(CC)NC(=O)C(CC(C)C)NC(=O)CCc1ccccc1 (stereo unspecified)
– | 0.069 µM | – | – | CCCC(NC(=O)C(CC(C)C)NC(=O)OCc1ccccc1)C(=O)C(N)=O (stereo unspecified)

Ki [1] | Ki [2] | IC50 [3] | Ki [4] | SMILES
– | 0.68 µM | 66 µM | – | CCC(NC(=O)C(CC(C)C)NC(=O)OCc1ccccc1)C(=O)C(=O)NCC1CCCCC1 (stereo unspecified)
30 µM | 4.5 µM | 300 µM | 220 µM | CCOC(=O)C(=O)C(CC)NC(=O)C(CC(C)C)NC(=O)OCc1ccccc1 (stereo unspecified)
23 µM | – | 20 µM | – | CCOC(=O)C(=O)C(CC)NC(=O)C(CC(C)C)NC(=O)CCCc1ccccc1 (stereo unspecified)
0.2 µM | 0.8 µM | 100 µM | – | CCC(NC(=O)C(CC(C)C)NC(=O)OCc1ccccc1)C(=O)C(=O)NCCCc1ccccc1 (stereo unspecified)
22 µM | 1.8 µM | 40 µM | – | CCC(=O)C(=O)[C@H](CC)NC(=O)[C@H](CC(C)C)NC(=O)[C@H](CC(C)C)NC(=O)OCc1ccccc1
42 µM | 1.4 µM | – | 15 µM | CCOC(=O)C(=O)[C@H](Cc1ccccc1)NC(=O)[C@H](CC(C)C)NC(=O)[C@H](CC(C)C)NC(=O)OCc1ccccc1
69 µM | 33 µM | 30 µM | – | CCOC(=O)C(=O)[C@H](CC)NC(=O)[C@H](CC(C)C)NC(=O)[C@H](CC(C)C)NS(=O)(=O)c1ccc(C)cc1
25 µM | 16 µM | 100 µM | – | CCOC(=O)C(=O)[C@H](CC)NC(=O)[C@H](CC(C)C)NC(=O)[C@H](CC(C)C)NS(=O)(=O)c1ccc2ccccc2c1
– | 1.3 µM | 78 µM | – | CCOC(=O)C(=O)[C@H](CC)NC(=O)[C@H](CC(C)C)NC(=O)[C@H](CC(C)C)NC(=O)c1ccc2ccccc2c1
45 µM | 3.4 µM | – | 45 µM | CC(C)CC(NC(=O)OCc1ccccc1)C(=O)NC(Cc1ccccc1)C(=O)C(=O)OCc1ccccc1 (stereo unspecified)
2.6 µM | 0.32 µM | 200 µM | – | CCCCCCCCNC(=O)C(=O)C(CC)NC(=O)C(CC(C)C)NC(=O)OCc1ccccc1 (stereo unspecified)
3 µM | 0.16 µM | – | – | CCC(NC(=O)C(CC(C)C)NC(=O)OCc1ccccc1)C(=O)C(=O)NCC(c1ccccc1)c1ccccc1 (stereo unspecified)
270 µM | – | – | – | CCC(NC(=O)C(CC(C)C)NC(=O)OCc1ccccc1)C(=O)C(=O)N(CC)CC (stereo unspecified)
150 µM | 0.12 µM | – | – | CCCCCCCCCNC(=O)C(=O)C(CC)NC(=O)C(CC(C)C)NC(=O)OCc1ccccc1 (stereo unspecified)
14 µM | 20 µM | 22 µM | – | CCOC(=O)C(=O)C(CC)NC(=O)C(CC(C)C)NC(=O)C(CC)Oc1ccccc1 (stereo unspecified)
24 µM | – | – | – | CCOC(=O)C(=O)C(CC)NC(=O)C(CC(C)C)NC(=O)CCC(C)Cc1ccccc1 (stereo unspecified)
4 µM | 1.8 µM | 28 µM | 10 µM | CCCCOC(=O)C(=O)C(CC)NC(=O)C(CC(C)C)NC(=O)OCc1ccccc1 (stereo unspecified)
> 400 µM | – | – | – | CCC(NC(=O)C(CC(C)C)NC(=O)OCc1ccccc1)C(=O)C(=O)N(CC)Cc1ccccc1 (stereo unspecified)
340 µM | 1.8 µM | 200 µM | 75 µM | CCOC(=O)C(=O)C(Cc1ccccc1)NC(=O)C(CC(C)C)NC(=O)OCc1ccccc1 (stereo unspecified)
4.6 µM | – | > 300 µM | – | CC(C)CC(NC(=O)OCc1ccccc1)C(=O)NC(Cc1ccccc1)C(=O)C(=O)NCc1ccccc1 (stereo unspecified)
31 µM | > 5 µM | – | – | CCC(NC(=O)C(CC(C)C)NC(=O)OCc1ccccc1)C(=O)C(=O)N(Cc1ccccc1)Cc1ccccc1 (stereo unspecified)
3 µM | 0.5 µM | 38 µM | – | CCCCNC(=O)C(=O)C(Cc1ccccc1)NC(=O)C(CC(C)C)NC(=O)OCc1ccccc1 (stereo unspecified)
4 µM | 0.08 µM | 22 µM | – | CC(C)CNC(=O)C(=O)C(Cc1ccccc1)NC(=O)C(CC(C)C)NC(=O)OCc1ccccc1 (stereo unspecified)
13 µM | 0.2 µM | 35 µM | 93 µM | CCCCNC(=O)C(=O)C(CC)NC(=O)C(CC(C)C)NC(=O)OCc1ccccc1 (stereo unspecified)
